Test results: ChEMBL document CHEMBL1151726, “Interactions of antiviral indolo[2,3-b]quinoxaline derivatives with DNA” (2008)
Several values for one entry are separate records, joined by “and”; a condition that tells them apart may be missing. Identical values can stand only once. Activity calls are given as the source filed them. The calls are words filed in the database; no cut-off is given here.

Tests used:
[1] = tested on: Human betaherpesvirus 5; assay: Antiviral activity against human cytomegalovirus; assay type: functional
[2] = Ratio of binding constant K for 4 base pair binding site poly(dA-dT)2 DNA to binding constant K for calf thymus DNA
[3] = tested on: DNA; assay: Binding affinity to calf thymus DNA assessed as drug-DNA intercalation at 5 to 10 uM by absorption spectra analysis; assay type: nucleic-acid assay; settings: Bos taurus
How it was run: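 Ligands at 10 µM (monomeric) or 5 µM (dimeric) mixed 1:1 by volume with ct-DNA, 160 µM bases, in 10 mM phosphate pH 7.5, total Na+ 100 mM. Absorption spectra recorded at room temperature, several scans averaged.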

[4] = tested on: Nucleic Acid; assay: Binding affinity to poly(dA-dT)2 DNA assessed as drug-DNA intercalation at 5 to 10 uM by emission spectra analysis; assay type: nucleic-acid assay
How it was run: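 Emission spectra recorded with and without poly(dA-dT)2 at 100 µM bases. Ligand at 10 µM (monomeric) or 5 µM (dimeric), room temperature, 10 mM phosphate pH 7.5, total Na+ 100 mM.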

[5] = Ratio of binding constant K for 2 base pair binding site poly(dA-dT)2 DNA to binding constant K for calf thymus DNA
[6] = tested on: DNA; assay: Binding affinity to calf thymus DNA assessed as drug-DNA intercalation at 5 to 10 uM by linear dichroism analysis; assay type: nucleic-acid assay; settings: Bos taurus
How it was run: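 Flow linear dichroism with calf thymus DNA at 160 µM bases, ligand 10 µM (monomeric) or 5 µM (dimeric), 10 mM phosphate pH 7.5, Na+ 100 mM, room temperature. Spectra taken over 200–650 nm and baseline-corrected by subtracting the non-oriented sample spectrum.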

[7] = Ratio of binding constant K for poly(dA-dT)2 DNA to binding constant K for calf thymus DNA
[8] = Ratio of binding constant K for 3 base pair binding site poly(dA-dT)2 DNA to binding constant K for calf thymus DNA

Structure (SMILES) | inhibition (INH) [1] | Activity [3] | Activity [4] | other results
C[N+](C)(CCCCCC[N+](C)(C)CCn1c2ccccc2c2nc3ccccc3nc21)CCn1c2ccccc2c2nc3ccccc3nc21.[Br-].[Br-] | 100% | Active | Active | Ratio [2]: 3
Cc1cc2nc3c4ccccc4n(CCN(C)C)c3nc2cc1C [listing 1 of 2 here] | 20% |  |  | 
Cc1cc2nc3c4ccccc4n(CCN(C)C)c3nc2cc1C [listing 2 of 2 here] |  | Active | Active | Ratio [5]: 1.8 and 2.4; Activity [6]: inactive
Cc1cc2nc3c4cc(N)ccc4n(CCN(C)C)c3nc2cc1C.Cl | 100% | Active | Active | Ratio [7]: 1.7
Nc1nc2c(ncn2COC(CO)CO)c(=O)[nH]1 [GANCICLOVIR] | 30% |  |  | 
Cc1cc2nc3c4ccccc4n(CCN(C)C)c3nc2cc1C.I | 100% |  |  | 
C[N+](C)(CCC[N+](C)(C)CCn1c2ccccc2c2nc3ccccc3nc21)CCn1c2ccccc2c2nc3ccccc3nc21.[Br-].[Br-] | 100% | Active | Active | Ratio [8]: 1.9
Cc1cc2nc3c4ccccc4n(CCN(C)C)c3nc2cc1C.Cl | 100% |  |  | 
